Reference: ChEMBL document CHEMBL2034972, “Synthesis, biological evaluation, and structure-activity relationships of N-benzoyl-2-hydroxybenzamides as agents active against P. falciparum (K1 strain), Trypanosomes, and Leishmania” (J Med Chem, 2012)
Values after ≈ are worked out from the molar mass of the structure shown.

Experiments:
[1] = test system: Trypanosoma brucei rhodesiense; experiment: Antitrypanosomal activity against trypomastigotes of Trypanosoma brucei rhodesiense […] after 72 hrs by alamar blue assay; format: functional, organism-based; conditions: STIB 900, L6, 72 h
Method in brief: (§1)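 In vitro screens of parasites and host cells: T. b. rhodesiense STIB900 trypomastigotes, T. cruzi Tulahuen C4 intracellular amastigotes, L. donovani MHOM-ET-67/L82 axenic amastigotes, P. falciparum K1 erythrocytic stage, and L6 rat skeletal myoblasts […] for toxicity. […] Values are means of two independent determinations.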

[2] = test system: Trypanosoma cruzi; experiment: Antitrypanosomal activity against intracellular amastigote stage of Trypanosoma cruzi Tulahuen C2C4 infected in rat L6 cells after 96 hrs by spectrophotometric analysis; format: functional, organism-based; conditions: Tulahuen C2C4, L6, 96 h
Method in brief: (§2)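 In vitro screens of parasites and host cells: T. b. rhodesiense STIB900 trypomastigotes, T. cruzi Tulahuen C4 intracellular amastigotes, L. donovani MHOM-ET-67/L82 axenic amastigotes, P. falciparum K1 erythrocytic stage, and L6 rat skeletal myoblasts […] for toxicity. Values are means of two independent determinations.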

[3] = test system: Leishmania donovani; experiment: Antileishmanial activity against axenic amastigote stage of Leishmania donovani […] after 72 hrs by alamar blue assay; format: functional, organism-based; conditions: MHOM/ET/67/L82, L6, 72 h; method in brief: as §2
[4] = test system: Plasmodium falciparum; experiment: Antimalarial activity against chloroquine and pyrimethamine-resistant Plasmodium falciparum […] assessed as [3H]-hypoxanthine incorporation after 48 hrs by liquid scintillation counting; format: functional, organism-based; method in brief: as §1
[5] = test system: L6; experiment: Cytotoxicity against rat L6 cells after 72 hrs by alamar blue assay; format: cell-based; conditions: L6, 72 h; method in brief: as §1
[6] = Selectivity index, ratio of IC50 for rat L6 cells to IC50 for trypomastigotes of Trypanosoma brucei rhodesiense STIB 900; format: toxicity, cell-based; conditions: read-out: Ratio IC50
Method in brief: (§3)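 Selectivity index is calculated as the L6 myoblast IC50 divided by the IC50 against the respective parasite. Both IC50s are in µg/mL and are means of two independent determinations.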

[7] = Selectivity index, ratio of IC50 for rat L6 cells to IC50 for intracellular amastigote stage of Trypanosoma cruzi Tulahuen C2C4; format: toxicity, cell-based; conditions: read-out: Ratio IC50; method in brief: as §3
[8] = Selectivity index, ratio of IC50 for rat L6 cells to IC50 for axenic amastigote stage of Leishmania donovani MHOM/ET/67/L82; format: toxicity, cell-based; conditions: read-out: Ratio IC50; method in brief: as §3
[9] = Selectivity index, ratio of IC50 for rat L6 cells to IC50 for chloroquine and pyrimethamine-resistant Plasmodium falciparum K1; format: toxicity, cell-based; conditions: read-out: Ratio IC50; method in brief: as §3

Structure (SMILES)	IC50 [1] [µg/mL]	IC50 [2] [µg/mL]	IC50 [3] [µg/mL]	IC50 [4] [µg/mL]	IC50 [5] [µg/mL]	selectivity ratio [6]	selectivity ratio [7]	selectivity ratio [8]	selectivity ratio [9]
Cc1occc1C(=O)NC(=O)c1ccccc1O	48 (≈ 196 µM)	36 (≈ 147 µM)	2 (≈ 8.16 µM)	4.7 (≈ 19.2 µM)	16 (≈ 65.2 µM)	0.33	0.44	7.8	3.4
CCc1ccc(C(=O)NC(=S)c2ccccc2O)cc1	61 (≈ 214 µM)	10 (≈ 35 µM)	5.3 (≈ 18.6 µM)	4.2 (≈ 14.7 µM)	17 (≈ 59.6 µM)	0.28	1.7	3.3	4.1
O=C(NC(=O)c1ccccc1O)c1ccc(F)cc1	64 (≈ 247 µM)	51 (≈ 197 µM)	1.6 (≈ 6.17 µM)	1.5 (≈ 5.79 µM)	38 (≈ 147 µM)	0.6	0.75	23	25
CCCCOc1ccc(C(=O)NC(=O)c2ccccc2O)cc1	55 (≈ 176 µM)	11 (≈ 35.1 µM)	0.94 (≈ 3 µM)	0.26 (≈ 0.83 µM)	13 (≈ 41.5 µM)	0.23	1.2	14	50
Nc1nc(N)nc(Nc2ccc([As]3SCC(CO)S3)cc2)n1 (stereo not given) [MELARSOPROL]	0.005	–	–	–	–	–	–	–	–
O=C(NC(=O)c1ccccc1O)c1ccc(C(F)(F)F)cc1	70 (≈ 226 µM)	50 (≈ 162 µM)	0.57 (≈ 1.84 µM)	3.8 (≈ 12.3 µM)	13 (≈ 42 µM)	–	–	–	–
COC(=O)c1ccc(C(=O)NC(=O)c2ccccc2O)cc1	> 50	20 (≈ 66.8 µM)	> 50	2.9 (≈ 9.69 µM)	42 (≈ 140 µM)	< 0.83	2.1	< 0.83	14
O=C(NC(=O)c1ccccc1O)c1ccccc1O	62 (≈ 241 µM)	14 (≈ 54.4 µM)	1.9 (≈ 7.39 µM)	1.1 (≈ 4.28 µM)	39 (≈ 152 µM)	0.63	2.8	21	36
O=C(NC(=O)c1ccccc1O)c1ccc([N+](=O)[O-])cc1	> 100	56 (≈ 196 µM)	11 (≈ 38.4 µM)	22 (≈ 76.9 µM)	53 (≈ 185 µM)	< 0.53	0.94	4.9	2.4
O=C(NC(=O)c1ccccc1O)c1ccc2ccccc2c1	26 (≈ 89.3 µM)	8.5 (≈ 29.2 µM)	1 (≈ 3.43 µM)	0.22 (≈ 0.755 µM)	21 (≈ 72.1 µM)	0.78	2.4	20	94
CC(C)(C)c1ccc(C(=O)NC(=O)c2ccccc2O)cc1	61 (≈ 205 µM)	6 (≈ 20.2 µM)	0.14 (≈ 0.471 µM)	0.029 (≈ 0.0975 µM)	2.3 (≈ 7.73 µM)	0.038	0.38	17	80
COC(=O)CCC(=O)Nc1ccc(C(=O)NC(=O)c2ccccc2O)cc1	> 50	> 50	22 (≈ 59.4 µM)	21 (≈ 56.7 µM)	> 50	–	–	> 2.3	> 2.4
O=C(NC(=O)c1ccccc1O)c1ccc(-c2ccccc2)cc1	87 (≈ 274 µM)	7.7 (≈ 24.3 µM)	7.4 (≈ 23.3 µM)	3.9 (≈ 12.3 µM)	> 100	> 1.2	> 13	> 14	> 26
CCc1ccc(NC(=O)CC(=O)Nc2ccccc2O)cc1	35 (≈ 117 µM)	20 (≈ 67 µM)	13 (≈ 43.6 µM)	12 (≈ 40.2 µM)	16 (≈ 53.6 µM)	0.44	0.76	1.2	1.3
COc1cc(C(=O)NC(=O)c2ccccc2O)cc(OC)c1OC	79 (≈ 238 µM)	40 (≈ 121 µM)	3.2 (≈ 9.66 µM)	0.78 (≈ 2.35 µM)	21 (≈ 63.4 µM)	0.26	0.51	6.5	26
CCc1ccc(C(=O)Nc2n[nH]c3ccccc23)cc1	8.2 (≈ 30.9 µM)	8.9 (≈ 33.5 µM)	3 (≈ 11.3 µM)	8.5 (≈ 32 µM)	8.2 (≈ 30.9 µM)	–	–	–	–
CCc1ccc(-c2noc(-c3ccccc3O)n2)cc1	61 (≈ 229 µM)	39 (≈ 146 µM)	–	27 (≈ 101 µM)	> 100	> 1.6	> 2.6	> 1	> 3.7

Structure (SMILES)	IC50 [1] [µg/mL]	IC50 [2] [µg/mL]	IC50 [3] [µg/mL]	IC50 [4] [µg/mL]	IC50 [5] [µg/mL]	selectivity ratio [6]	selectivity ratio [7]	selectivity ratio [8]	selectivity ratio [9]
O=C(NC(=O)c1ccc(Cl)cc1Cl)c1ccccc1O	> 100	58 (≈ 187 µM)	11 (≈ 35.5 µM)	14 (≈ 45.1 µM)	62 (≈ 200 µM)	< 0.62	1.1	5.5	4.4
CCc1ccc(NC(=O)Nc2ccccc2O)cc1	18 (≈ 70.2 µM)	7 (≈ 27.3 µM)	3.7 (≈ 14.4 µM)	2.1 (≈ 8.19 µM)	9.6 (≈ 37.5 µM)	0.54	1.4	2.6	4.6
O=C(NC(=O)c1ccccc1O)c1ccc(OCc2ccccc2)cc1	62 (≈ 178 µM)	4.4 (≈ 12.7 µM)	1.5 (≈ 4.32 µM)	4.1 (≈ 11.8 µM)	64 (≈ 184 µM)	1	15	42	16
N#Cc1ccc(C(=O)NC(=O)c2ccccc2O)cc1	> 100	100 (≈ 376 µM)	12 (≈ 45.1 µM)	14 (≈ 52.6 µM)	55 (≈ 207 µM)	< 0.55	0.55	4.7	3.9
CCN(CC)c1ccc(C(=O)NC(=O)c2ccccc2O)cc1	> 50	2.8 (≈ 8.96 µM)	0.91 (≈ 2.91 µM)	0.005 (≈ 0.016 µM)	8.2 (≈ 26.3 µM)	–	–	–	–
COc1ccc(C(=O)NC(=O)c2ccccc2O)cc1	50 (≈ 184 µM)	31 (≈ 114 µM)	1.7 (≈ 6.27 µM)	1.6 (≈ 5.9 µM)	39 (≈ 144 µM)	0.78	1.3	23	24
O=C(NC(=O)c1ccccc1O)c1cccc(CCl)c1	20 (≈ 69 µM)	17 (≈ 58.7 µM)	0.16 (≈ 0.552 µM)	4.4 (≈ 15.2 µM)	1.8 (≈ 6.21 µM)	0.087	0.1	11	0.4
O=C(NC(=O)c1ccccc1O)c1ccc(OC(F)(F)F)cc1	65 (≈ 200 µM)	72 (≈ 221 µM)	5.3 (≈ 16.3 µM)	22 (≈ 67.6 µM)	84 (≈ 258 µM)	–	–	–	–
O=C(NC(=O)C1CCCCC1)c1ccccc1O	> 100	16 (≈ 64.7 µM)	6 (≈ 24.3 µM)	13 (≈ 52.6 µM)	55 (≈ 222 µM)	< 0.55	3.4	9.2	4.4
CC(C)c1ccc(C(=O)NC(=O)c2ccccc2O)cc1	65 (≈ 229 µM)	2 (≈ 7.06 µM)	1.3 (≈ 4.59 µM)	1.5 (≈ 5.29 µM)	19 (≈ 67.1 µM)	0.29	9.5	14	12
CCc1ccc(C(=O)Nc2cn(C(C)=O)c3ccccc23)cc1	> 50	28 (≈ 91.4 µM)	> 50	23 (≈ 75.1 µM)	23 (≈ 75.1 µM)	< 0.46	< 0.81	< 0.46	1
CN(C)c1ccc(C(=O)NC(=O)c2ccccc2O)cc1	81 (≈ 285 µM)	37 (≈ 130 µM)	18 (≈ 63.3 µM)	0.49 (≈ 1.72 µM)	54 (≈ 190 µM)	0.66	1.4	3	110
CCOc1ccc(C(=O)NC(=O)c2ccccc2O)cc1	60 (≈ 210 µM)	4.1 (≈ 14.4 µM)	0.45 (≈ 1.58 µM)	1 (≈ 3.51 µM)	17 (≈ 59.6 µM)	0.28	4.1	37	17
CS(=O)(=O)c1ccc(C(=O)NC(=O)c2ccccc2O)cc1	> 100	51 (≈ 160 µM)	> 100	38 (≈ 119 µM)	> 100	–	> 2	–	> 2.7
O=C(NC(=O)c1ccccc1O)c1ccc(N2CCOCC2)cc1	> 50	> 50	16 (≈ 49 µM)	0.18 (≈ 0.552 µM)	> 50	–	–	> 3.1	> 272
O=C(CCCCCCC(=O)Nc1ccc(C(=O)NC(=O)c2ccccc2O)cc1)NO	65 (≈ 152 µM)	49 (≈ 115 µM)	> 100	3.5 (≈ 8.19 µM)	> 100	> 1.5	> 2.1	–	> 29
